From PubChem BioAssay
Hits are enriched below; roughly 1.2% of the tested compounds scored in any of these assays.
HKDC1 inhibitor: HKDC1 hexokinase inhibitors, primary screen, biochemical, fluorescence, uHTS; Q2TB90; recombinant HKDC1, G6PDH/diaphorase resazurin coupled fluorescence; inhibition, % at 20 µM; 340,000 compounds, 0.16% hits; AID 493160, 2011;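 active means inhibition above about 35% when tested at 20 µM, limit read from the data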;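 further: plate controls were DMSO wells with enzyme for no effect and DMSO wells lacking enzyme for full effect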
Target sequence (Q2TB90 whole entry, looked up): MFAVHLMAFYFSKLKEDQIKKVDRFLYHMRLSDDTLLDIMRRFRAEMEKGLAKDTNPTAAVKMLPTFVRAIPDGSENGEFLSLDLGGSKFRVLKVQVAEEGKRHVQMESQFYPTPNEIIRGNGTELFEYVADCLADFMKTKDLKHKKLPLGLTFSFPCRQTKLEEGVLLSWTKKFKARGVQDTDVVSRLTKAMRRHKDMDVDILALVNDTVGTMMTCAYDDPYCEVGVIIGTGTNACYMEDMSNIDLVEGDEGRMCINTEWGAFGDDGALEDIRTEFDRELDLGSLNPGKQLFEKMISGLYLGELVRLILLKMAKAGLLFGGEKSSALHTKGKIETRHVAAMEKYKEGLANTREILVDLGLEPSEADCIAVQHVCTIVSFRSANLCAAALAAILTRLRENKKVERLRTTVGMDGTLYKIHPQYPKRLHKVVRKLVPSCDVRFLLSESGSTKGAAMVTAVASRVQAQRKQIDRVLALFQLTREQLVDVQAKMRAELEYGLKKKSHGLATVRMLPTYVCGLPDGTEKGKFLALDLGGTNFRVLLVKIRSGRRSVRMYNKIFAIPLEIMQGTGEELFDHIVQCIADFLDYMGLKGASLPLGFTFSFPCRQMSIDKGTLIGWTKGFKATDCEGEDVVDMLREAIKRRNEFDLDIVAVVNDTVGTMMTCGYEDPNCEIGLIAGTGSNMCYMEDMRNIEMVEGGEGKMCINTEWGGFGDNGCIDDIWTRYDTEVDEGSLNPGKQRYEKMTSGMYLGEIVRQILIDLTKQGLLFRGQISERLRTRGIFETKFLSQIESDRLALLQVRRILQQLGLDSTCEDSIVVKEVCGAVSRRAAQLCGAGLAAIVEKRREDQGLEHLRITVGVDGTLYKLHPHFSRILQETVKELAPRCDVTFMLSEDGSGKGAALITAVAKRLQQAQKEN
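Test system: HK5 enzyme. Quantity: 5 µg/mL HK5 final. Reagent: glucose and ATP substrates. Schedule: 90 min reaction incubation at room temperature, dark. Technique: resazurin-to-resorufin fluorescence via G6PDH and diaphorase coupling, 525/613 nm. Control set: DMSO wells with and without enzyme mix.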
TbHK1 inh: Trypanosoma brucei hexokinase 1 inhibitors, primary screen, biochemical, G6PDH-coupled NADH absorbance, MLSCN library; hexokinase 1 [Trypanosoma brucei]; recombinant TbHK1, G6PDH-coupled NADH A340; inhibition, % at 10 µM; 220,000 compounds, 0.11% hits; AID 1430, 2008;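 active means inhibition of 50% or more in the single-dose primary screen; inactive means inhibition below 50%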
Diaph inh CS: diaphorase inhibitors and chemical oxidizers, primary screen, counter-screen for diaphorase-coupled primary assays, biochemical, uHTS, resorufin fluorescence. 190,000 compounds, 0.69% hits. diaphorase resazurin-to-resorufin fluorescence, NADH, 16 min; bacterial (C. kluyveri) enzyme, not human. inhibition, % at 20 µM;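 active means primary screen inhibition at 20 µM above a set limit, cut at about 50% in these data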;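 further: plate controls were DMSO with full reaction for no effect and wells lacking NADH for full effect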
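Test system: bacterial diaphorase enzyme (C. kluyveri); Quantity: 0.14 U/mL diaphorase, enzyme working solution; Times: reaction incubation of 16 min at room temperature; Measured by: fluorescence of resorufin formed from resazurin, Ex 544/Em 590 nm; Benchmarks: positive control minus NADH, DMSO neutral control.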
PfG6PD inh: PfG6PD enzyme inhibitors, primary screen, biochemical, fluorescence intensity, uHTS; glucose-6-phosphate dehydrogenase-6-phosphogluconolactonase (Plasmodium falciparum 3D7); PfGluPho enzyme, NADPH resazurin-diaphorase fluorescence; inhibition, % at 20 µM; 350,000 compounds, 0.78% hits;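 active means inhibition reaching at least a set limit at 20 µM in the primary screen, cut at about 59% in these data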;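 further: 0% = DMSO wells with substrate and 100% = DMSO wells lacking glucose-6-phosphate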
G6PDH CS: L. mesenteroides G6PDH inhibitors, counter-screen for G6PDH-coupled screening assays, biochemical, Leuconostoc mesenteroides enzyme. glucose-6-phosphate dehydrogenase [Leuconostoc mesenteroides]. Purified L. mesenteroides G6PDH, diaphorase/resazurin coupled fluorescence, 45 min. inhibition, % at 5 µM. 200,000 compounds, 0.12% hits. AID 1020, 2008; in the data active means inhibition above about 50%
PfGluPho conf: PfG6PD inhibitors, hit retest, confirmation, biochemical, fluorescence intensity, single concentration | shares compounds with PfG6PD inh | AID 504753, 2011 | recombinant PfGluPho, NADPH-diaphorase-resazurin fluorescence | 2,400 compounds, 34% hits | inhibition, % at 20 µM;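 active means inhibition of at least 50% at 20 µM in any single replicate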;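 further: 0% = DMSO with substrate and 100% = DMSO lacking glucose-6-phosphate substrate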
Diaphorase 10uM: diaphorase inhibitors and chemical oxidizers, confirmation, counter-screen for P. falciparum G6PD inhibitor project, biochemical, fluorescence intensity, 10 µM NADPH; 820 compounds, 39% hits; shares compounds with PfG6PD inh; diaphorase-coupled resazurin reduction, NADPH 10 uM; inhibition, % at 20 µM; AID 504862, 2011;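 active means average inhibition reaching 50% or more with the compound at 20 µM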;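 further: resorufin red fluorescence formed as diaphorase reduces resazurin using NADPH; 0% = DMSO with enzyme and 100% = DMSO without enzyme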
Diaphorase 30uM: diaphorase inhibitors and chemical oxidizers, confirmation, counter-screen for P. falciparum G6PD inhibitor project, biochemical, fluorescence intensity, 30 µM NADPH; shares compounds with PfG6PD inh; Diaphorase/resazurin coupled assay, resorufin fluorescence; inhibition, % at 20 µM; 820 compounds, 29% hits;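 active means inhibition averaging 50% or more, tested at 20 µM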;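 further: 0% = DMSO with enzyme and 100% = DMSO wells lacking diaphorase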
* marks the source's active call; other numbers are inactive results; . = no result given.

SMILES	HKDC1 inhibitor	TbHK1 inh	Diaph inh CS	PfG6PD inh	G6PDH CS	PfGluPho conf	others
Cc1ccc(-n2c(C)cc(-c3csc(N)n3)c2C)cc1	-16	3	28	20	9	.
CCCC(Oc1ccc(Br)cc1)c1nc2c3cc(OC)c(OC)cc3nc(=S)n2[nH]1 (stereo not drawn)	-27	-7	29	13	1	.
CC(=NNC(=O)c1ccncc1)c1ccccc1O	-1	.	.	-40	.	.
Clc1ccc(Cl)c(-c2nn3c(Cn4cnc5ccccc54)nnc3s2)c1	-15	2	.	3	.	.
CC(C)[C@@H](C(=O)NC1CCN(Cc2ccccc2)CC1)N1C(=O)N2CCc3c([nH]c4ccccc34)[C@@]2(C)C1=O	4	.	.	3	.	.
CC(C)(NC(=O)c1ccccc1)c1nc2ccccc2s1	-2	.	.	60*	.	38
O=S(=O)(Nc1cc(C(F)(F)F)ccc1N1CCOCC1)c1ccccc1	3	-12	.	-2	.	.
CN(C(=S)Nc1ccc(SC(F)F)cc1)c1ccc(O)cc1	4	-1	47	70*	-4	-17
CCN(CC)c1ccc(N)cc1S(=O)(=O)Nc1ccc(OC)cc1	-4	-9	.	13	.	.
CN(CCc1ccccc1)C(=O)c1cc(COc2ccc(F)cc2Cl)on1	2	.	.	-11	.	.
Cc1cccc(C)c1NC(=O)CSc1nnc(-c2ccco2)c(-c2ccco2)n1	22	7	48	63*	24	18
COc1cc(/C=C2\C(=O)N(c3ccc(NC(C)=O)cc3)N=C2c2ccccc2)ccc1O	3	-33	29	-3	-3	.
O=C(CSc1ncn[nH]1)Nc1ccccc1Sc1ccc(Cl)cc1	-2	4	18	110*	7	68*	Diaphorase 10uM=59*;Diaphorase 30uM=57*
COc1cc(/C=C/c2ccc3cccc(O)c3n2)cc(Cl)c1OC	-2	.	.	73*	.	-2
C=CCN=c1scc(-c2ccco2)n1/N=C/c1ccc(O)c(O)c1O	22	-3	.	73*	.	48*	Diaphorase 10uM=-2;Diaphorase 30uM=15
COc1cccc(C(=O)Nc2ccc(NC(=O)c3ccco3)c(Cl)c2)c1	-5	0	8	70*	0	13
C/C=C(\C)C(=O)OC1[C@H](OC(C)=O)C2(CO)C(CC1(C)C)C1=CCC3C4(C)CCC(O[C@@H]5O[C@H](C(=O)O)[C@@H](O[C@@H]6O[C@H](CO)[C@@H](O)[C@H](O)[C@H]6O)[C@H](O)[C@H]5O[C@H]5O[C@H](CO)[C@@H](O)[C@H](O)[C@H]5O)[C@](C)(CO)C4CCC3(C)[C@]1(C)C[C@H]2O (stereo partly drawn)	-4	.	.	-6	.	.
O=S(=O)(Cc1ccccc1)N(O)c1ccccc1	0	.	.	86*	.	84*	Diaphorase 10uM=74*;Diaphorase 30uM=53*
Cc1ccc(-c2cc(=O)c3cc(F)ccc3[nH]2)cc1	-7	-3	5	3	9	.
O=C(c1cc(COc2ccc(F)cc2Cl)on1)N1CCCCCC1	3	.	.	-2	.	.
COCc1ccc(O)c2ncccc12	-5	-5	30	-32	44	.
CN1/C(=C\C(=O)c2cccs2)Sc2ccccc21	-1	3	12	105*	10	62*	Diaphorase 10uM=41;Diaphorase 30uM=35
CCOC(=O)c1c(C)[nH]c(C)c1C(=O)COC(=O)c1cccs1	1	.	.	60*	.	14
Cn1c(-c2ccccc2)cc(=O)c2ccccc21	-6	-22	9	8	-18	.
[O-][n+]1nc2ccccc2c2ccccc21	3	.	.	0	.	.
SMILES	HKDC1 inhibitor	TbHK1 inh	Diaph inh CS	PfG6PD inh	G6PDH CS	PfGluPho conf	others
CCOc1ccc(C(=S)NC2CCCCC2)cc1OC	-6	-7	11	62*	2	14
CC(=O)Nc1ccc(C(=O)Nc2nc(-c3cccnc3)cs2)cc1	-1	-6	-2	60*	1	2
C[C@@H]1CN([C@@H](C)CO)C(=O)CCCn2nncc2CO[C@H]1CN(C)C(=O)c1ccncc1	.	.	.	0	.	.
O=c1c2cc(F)ccc2sn1-c1ccc(F)cc1	8	.	.	113*	.	106*	Diaphorase 10uM=-12;Diaphorase 30uM=-13
COC(=O)/C(=N/Nc1cccc(C)c1)N1CCCc2ccccc21	-6	-18	11	28	0	.
Oc1ccc(/C=N/N2CCCCC2)c(O)c1O	-1	.	.	118*	.	92*	Diaphorase 10uM=98*;Diaphorase 30uM=96*
Cc1ccc(Nc2ccccc2)cc1	-2	6	10	-3	4	.
CCc1ccc(CN(Cc2cccnc2)C(=O)/C=C/c2ccc(OC)cc2)cc1	-6	.	.	2	.	.
Cc1cc2nc3ccc(N(C)C)cc3nc2cc1N	24	.	.	79*	.	32
Cc1ccc(S(=O)(=O)Nc2ccccc2N2CCCCC2)cc1	2	.	.	95*	.	35
O=C(NC1CCCC1)c1cc2c(ccc3ccccc32)o1	0	-9	16	72*	6	20
CCCCC(=O)Nc1ccc(NCc2ccc(C)s2)cc1	2	.	.	6	.	.
O=c1cc(CSc2nc3cc(Cl)ccc3o2)nc2sccn12	11	-5	8	80*	-2	38
Cc1ccccc1OCc1nc2ccc(S(=O)(=O)N3CCOCC3)cc2[nH]1	-16	-8	11	64*	11	28
O=[N+]([O-])c1cc(-c2ccc(/C=N\n3cnnc3)o2)cc([N+](=O)[O-])c1	6	.	.	15	.	.
Cn1cccc1C(=O)NC(=O)COC(=O)CCNS(=O)(=O)c1cccc(C(F)(F)F)c1	0	.	.	-4	.	.
Fc1cccc(Nc2ncnc3c2cnn3-c2ccccc2)c1	1	-17	.	70*	.	13
O=C(NC1CCCCCC1)C(=S)N1CCOCC1	-13	5	8	59*	-6	24
